Measured values taken from ChEMBL document CHEMBL2040752, “Synthesis and effects of some novel tetrahydronaphthalene derivatives on proliferation and nitric oxide production in lipopolysaccharide activated Raw 264.7 macrophages” (Eur J Med Chem, 2011).
The source made the active and inactive calls. The rule behind the calls is not given here.

Experiments:
[1] = tested on: RAW264.7; assay: Inhibition of nitrite level in LPS-induced mouse RAW264.7 cells at 50 uM by Griess assay relative to LPS treated control; type: functional
How it was run: (§1)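 RAW 264.7 cells (4 ×10⁴ per well) pre-incubated with compound for 1 h, then stimulated with LPS ([…]) for 20 h. Supernatant mixed 1:1 with Griess reagent (1% sulfanilamide, 0.1% naphthylethylenediamine dihydrochloride, 2% phosphoric acid) for 10 min at room temperature, read at 550 nm against a NaNO₂ standard curve. Nitrite in the LPS-only group is set as 100%; % inhibition given as mean ± value.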

[2] = tested on: RAW264.7; assay: Inhibition of nitrite level in LPS-induced mouse RAW264.7 cells at 5 uM by Griess assay relative to LPS treated control; type: functional; how it was run: as §1
[3] = tested on: RAW264.7; assay: Cytotoxicity against mouse RAW264.7 cells at 50 uM by MTT assay; type: cell-based; settings: raw264.7, 50 µM
How it was run: (§2)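 RAW 264.7 macrophages (4 ×10⁴ per well) pretreated with compound for 1 h, then held with or without LPS ([…]) for 20 h. After the supernatant was removed for nitrite assay, cells got 0.5 mg/mL MTT for 1 h at 37 °C. Formazan was dissolved in DMSO for at least 2 h in the dark and read at 550 nm; data are absorbance, mean ± S.D.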

[4] = tested on: RAW264.7; assay: Cytotoxicity against mouse RAW264.7 cells at 5 uM by MTT assay; type: cell-based; settings: raw264.7, 5 µM; how it was run: as §2

| SMILES | inhibition at 50 µM [1] | inhibition at 5 µM [2] | Activity [3] | inhibition [2] | Activity [4] | inhibition [1] |
| --- | --- | --- | --- | --- | --- | --- |
| CC1(C)CCC(C)(C)c2cc(C(=O)NCCN3CCOCC3)ccc21 | 40.1% | 14.3% | Toxic |  |  |  |
| Cc1cc2c(cc1NC(=O)C1(C)CCc3c(C)c(O)c(C)c(C)c3O1)C(C)(C)CCC2(C)C (stereo not drawn) | 10.5% |  | Toxic | inactive |  |  |
| CC1(C)CCC(C)(C)c2cc(C(=O)Nc3nccs3)ccc21 | 33.5% |  | Toxic | inactive |  |  |
| Cc1c(C)c2c(c(C)c1O)CCC(C)(C(=O)O)O2 (stereo not drawn) [TROLOX] | 39.3% | 33.4% | Non-toxic |  | Non-toxic |  |
| COc1ccc(/C=C/C(=O)Nc2cc3c(cc2C)C(C)(C)CCC3(C)C)cc1OC | 32.8% | 24.1% | Non-toxic |  | Non-toxic |  |
| CC1(C)CCC(C)(C)c2cc(C(=O)NN3CCCCCC3)ccc21 | 43.6% | 25.7% | Toxic |  |  |  |
| CC1(C)CCC(C)(C)c2cc(C(=O)Nc3cc[nH]c(=O)n3)ccc21 | 21.1% | 11.5% | Toxic |  |  |  |
| COc1cc(/C=C/C(=O)O)ccc1O [FERULATE] | 39.1% | 24.8% | Non-toxic |  | Non-toxic |  |
| COc1cc(/C=C/C(=O)Nc2cc3c(cc2C)C(C)(C)CCC3(C)C)ccc1O | 48% | 17.8% | Toxic |  |  |  |
| CC1(C)CCC(C)(C)c2cc(C(=O)Nc3cccc4ccccc34)ccc21 | 5.7% | 10.5% |  |  |  |  |
| CC1(C)CCC(C)(C)c2cc(C(=O)NN3CCOCC3)ccc21 | 34.3% | 5.8% | Toxic |  |  |  |
| CCOC(=O)N1CCC(NC(=O)c2ccc3c(c2)C(C)(C)CCC3(C)C)CC1 | 30% |  |  | inactive |  |  |
| CC1(C)CCC(C)(C)c2cc(C(=O)Nc3ncccn3)ccc21 | 18.6% |  |  | inactive |  |  |
| CC1(C)CCC(C)(C)c2cc(C(=O)NCc3ccccc3)ccc21 | 15.9% |  |  | inactive |  |  |
| Cc1cc2c(cc1NC(=O)CCCC[C@@H]1CCSS1)C(C)(C)CCC2(C)C | 22.8% | 28.5% |  |  |  |  |
| CC1(C)CC(NC(=O)c2ccc3c(c2)C(C)(C)CCC3(C)C)CC(C)(C)N1 | 42.9% | 19.1% | Non-toxic |  | Non-toxic |  |
| O=C(O)CCCCC1CCSS1 (stereo not drawn) [LIPOIC ACID, ALPHA] | 46% | 25.2% | Non-toxic |  | Non-toxic |  |

| SMILES | inhibition at 50 µM [1] | inhibition at 5 µM [2] | Activity [3] | inhibition [2] | Activity [4] | inhibition [1] |
| --- | --- | --- | --- | --- | --- | --- |
| Cc1cc2c(cc1NC(=O)c1ccc3c(c1)C(C)(C)CCC3(C)C)C(C)(C)CCC2(C)C |  |  | Toxic | inactive | Toxic | inactive |
| Cc1cc2c(cc1NC(=O)/C=C/c1ccc(O)c(O)c1)C(C)(C)CCC2(C)C | 46.2% | 23.3% | Toxic |  |  |  |
| Cc1cc2c(cc1NC(=O)CCCc1ccccc1)C(C)(C)CCC2(C)C |  |  | Toxic | inactive |  | inactive |
| CC1(C)CCC(C)(C)c2cc(C(=O)NCc3ccc(F)cc3F)ccc21 | 7.7% |  | Toxic | inactive |  |  |
| CC1(C)CCC(C)(C)c2cc(C(=O)Nc3nc4ccccc4[nH]3)ccc21 | 45.7% | 15.6% | Non-toxic |  | Non-toxic |  |
| O=C(O)/C=C/c1ccc(O)c(O)c1 [CAFFEIC ACID] | 44.2% | 23.2% | Non-toxic |  | Non-toxic |  |
| Cc1cc2c(cc1NC(=O)/C=C/c1ccccc1)C(C)(C)CCC2(C)C |  |  | Toxic | inactive |  | inactive |
| CC1=C(/C=C/C(C)=C/C=C/C(C)=C/C(=O)O)C(C)(C)CCC1 [TRETINOIN] | 66% | 57.2% | Non-toxic |  | Non-toxic |  |
| CC1(C)CCC(C)(C)c2cc(C(=O)NC3CC(C)(C)N([O])C(C)(C)C3)ccc21 | 59.2% | 18.2% | Toxic |  |  |  |
| CC1(C)CCC(C)(C)c2cc(C(=O)NN3CCCCC3)ccc21 | 10.5% |  | Toxic | inactive |  |  |
| CC1(C)CCC(C)(C)c2cc(C(=O)NCc3ccc(Cl)cc3Cl)ccc21 | 6.6% |  |  | inactive |  |  |
| CC1(C)CCC(C)(C)c2cc(C(=O)NC3CCN(Cc4ccccc4)CC3)ccc21 | 22.5% | 21% | Non-toxic |  | Non-toxic |  |
| CC1(C)CCC(C)(C)c2cc(C(=O)NC3CC3)ccc21 | 38.2% | 20.5% | Toxic |  |  |  |
| CC1(C)CC(N)CC(C)(C)N1[O] [TEMPAMINE] | 45.6% | 26.9% | Non-toxic |  | Non-toxic |  |
| COc1ccc(CCCC(=O)Nc2cc3c(cc2C)C(C)(C)CCC3(C)C)cc1OC |  |  | Toxic | inactive |  | inactive |
| CC(=O)Oc1c(C)c(C)c2c(c1C)CCC(C)(C(=O)Nc1cc3c(cc1C)C(C)(C)CCC3(C)C)O2 (stereo not drawn) | 4.4% | 15.8% |  |  |  |  |
